pIC50: −log10 of the molar value. Read-outs that look alike come from different tables or passages of the source.

For data set [1], the system named is TNBC (MDA-MB-231) cell membrane preparations. Briefly: Malachite green assay, ATP hydrolysis by TNBC cell membrane preparations. The data set is classed as biochemical, human. The note with it: increasing concentrations of ceritinib, 50 µM ATP. In a few lines:
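Crude membranes came from ~90% confluent MDA-MB-231 or Ma-Mel-65 cells. Cells were homogenised in Tris/EDTA/saccharose/PMSF buffer, pH 7.4, and centrifuged at 1000 g, then 48,000 g for 1 h at 4°C. Pellets were washed and stored at −80°C in 50 mM Tris-HCl, pH 7.4. ATP hydrolysis (50 µM ATP, HEPES/Ca/Mg pH 7.4) was run with increasing test compound concentrations for 15 min at 37°C. Phosphate was read by malachite green (600 nm); triplicates, n=3.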

The target of another data set is T1, CD38 (Homo sapiens, UniProt P28907).
T1 sequence (P28907 43-300 limits assumed): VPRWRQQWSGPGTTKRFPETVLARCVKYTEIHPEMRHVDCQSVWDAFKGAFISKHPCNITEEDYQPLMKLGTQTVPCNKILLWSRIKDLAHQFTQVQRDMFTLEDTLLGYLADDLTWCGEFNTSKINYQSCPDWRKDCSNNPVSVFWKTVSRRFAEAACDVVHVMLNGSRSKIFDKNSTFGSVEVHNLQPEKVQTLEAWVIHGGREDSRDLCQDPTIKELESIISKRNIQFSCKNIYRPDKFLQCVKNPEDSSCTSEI
Briefly: CD38 assay. The format is biochemical. A digest of the protocol:
(§1)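 Either CD38 (5 ng) or NPP5 (250 ng) was mixed with 50 µM test compound and 100 µM NAD+ as substrate. For CD38 the reaction buffer was 10 mM HEPES, pH 7.4.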

The subject of the next data set is human PBMCs. In words: HPLC assay of ATPase activity. The format is cell-based. The note with it: ceritinib 50 µM and higher; 1 µM eATP. A digest of the protocol:
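PBMCs were isolated from buffy coats by density gradient. Cells (2×10^5) were pretreated with test compound (1, 10, 50, 100 µM) for 15 min at 37°C, then given 1 µM eATP (ATPase) or eAMP (AMPase) for 30 min at 37°C. Cells were removed and supernatants 10 kDa-filtered. Etheno-nucleotides were quantified by reversed-phase C8 HPLC (phosphate pH 6.0/methanol gradient; fluorescence 230/410 nm) against standards; singlets, n=2–3.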

Another data set deals with T2, NTPDase2 (Homo sapiens, UniProt Q9Y5L3).
T2 sequence (Q9Y5L3 1-495): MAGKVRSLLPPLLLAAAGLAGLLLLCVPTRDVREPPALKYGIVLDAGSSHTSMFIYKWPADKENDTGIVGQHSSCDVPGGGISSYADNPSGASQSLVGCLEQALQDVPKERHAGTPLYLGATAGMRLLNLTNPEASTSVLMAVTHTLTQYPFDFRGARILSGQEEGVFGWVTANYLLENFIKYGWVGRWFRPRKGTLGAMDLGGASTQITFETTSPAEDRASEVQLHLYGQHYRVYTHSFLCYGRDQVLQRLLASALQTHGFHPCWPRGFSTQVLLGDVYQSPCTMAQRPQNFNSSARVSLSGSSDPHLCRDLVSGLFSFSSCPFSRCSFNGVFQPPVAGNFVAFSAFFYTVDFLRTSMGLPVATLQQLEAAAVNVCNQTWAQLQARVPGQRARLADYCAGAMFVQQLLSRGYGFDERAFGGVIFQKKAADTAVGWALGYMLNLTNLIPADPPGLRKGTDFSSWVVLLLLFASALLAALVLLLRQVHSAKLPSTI
Briefly: Malachite green assay, NTPDase2 in COS-7 cell membranes. The format is biochemical. A digest of the protocol: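 Human NTPDase2, -3 or -8 was expressed in COS-7 membranes (ca. 100 ng protein, adjusted for 10–20% substrate conversion). Enzyme was preincubated 5 min at 37°C with test compound (50 µM single point, or 0.1–300 µM for curves). It was then incubated 15 min at 37°C with 100 µM ATP in HEPES/CaCl2/MgCl2, pH 7.4, ≤2% DMSO. Malachite green absorbance at 600 nm was corrected by a denatured-enzyme blank; n=3.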

The target of a further data set is T3, NPP5 (Homo sapiens, UniProt Q9UJA9).
T3 sequence (Q9UJA9 25-431 limits assumed): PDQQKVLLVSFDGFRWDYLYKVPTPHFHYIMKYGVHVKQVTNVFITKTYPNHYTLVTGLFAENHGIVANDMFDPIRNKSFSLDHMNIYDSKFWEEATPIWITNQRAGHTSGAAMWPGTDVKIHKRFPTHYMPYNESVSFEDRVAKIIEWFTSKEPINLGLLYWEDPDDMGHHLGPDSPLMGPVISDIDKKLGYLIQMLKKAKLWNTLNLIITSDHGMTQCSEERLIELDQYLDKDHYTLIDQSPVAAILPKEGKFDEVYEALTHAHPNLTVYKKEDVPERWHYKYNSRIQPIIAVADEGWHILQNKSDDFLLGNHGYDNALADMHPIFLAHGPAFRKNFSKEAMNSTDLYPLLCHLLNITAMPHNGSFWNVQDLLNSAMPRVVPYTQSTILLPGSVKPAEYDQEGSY
Briefly: NPP5 assay. The data set is classed as biochemical. A digest of the protocol:
as §1

For data set [2] the following is noted: cited from earlier work.
The conditions of data set [3]: cited from earlier work. This is another data set of the same source.
The target in the next data set is T4, Membrane-bound CD73 (Homo sapiens, UniProt P21589).
T4 sequence (P21589 27-574): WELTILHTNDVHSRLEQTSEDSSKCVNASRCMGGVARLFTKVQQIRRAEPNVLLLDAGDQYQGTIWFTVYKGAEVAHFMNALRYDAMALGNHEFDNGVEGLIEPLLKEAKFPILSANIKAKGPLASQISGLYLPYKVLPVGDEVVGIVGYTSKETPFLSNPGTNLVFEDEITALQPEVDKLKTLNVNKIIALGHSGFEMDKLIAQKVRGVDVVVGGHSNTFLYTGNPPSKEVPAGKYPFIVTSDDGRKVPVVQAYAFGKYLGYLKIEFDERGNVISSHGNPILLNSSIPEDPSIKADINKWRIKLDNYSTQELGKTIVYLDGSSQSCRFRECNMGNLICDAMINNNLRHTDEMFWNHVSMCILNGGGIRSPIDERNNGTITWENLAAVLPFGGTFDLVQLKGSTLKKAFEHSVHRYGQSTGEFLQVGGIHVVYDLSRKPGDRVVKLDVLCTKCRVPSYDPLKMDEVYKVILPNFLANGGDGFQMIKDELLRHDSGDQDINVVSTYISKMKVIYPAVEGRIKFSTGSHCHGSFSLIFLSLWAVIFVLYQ
Briefly: Membrane-bound CD73 inhibition. The data set is classed as biochemical.

The mark [4] stands for this setting: read-out: % inhibition at 50 µM.

Take `Cc1cc(Nc2ncc(Cl)c(Nc3ccccc3S(=O)(=O)C(C)C)n2)c(OC(C)C)cc1C1CCNCC1` [ceritinib, Ceritinib]: the “ATPase activity of cancer cell membranes” value in data set [1] is “decreased significantly”. The pIC50 against CD38, at NTPDase2, against NPP5 and at Membrane-bound CD73 was less than 4.30 each time. In addition, the inhibition at 50 µM at CD38 (setting [4]) is 19%; on NTPDase2 (setting [4]) it was -8%; at NPP5 (setting [4]), 1%; on Membrane-bound CD73 (setting [4]), 30%. In addition, the “formation of eAMP from eATP by PBMCs” value with human PBMCs was “completely blocked”. In addition, in data set [2], the metabolic stability result was “metabolically highly stable”. Also, the “average concentration in tumor tissue” value in data set [3] (brain tumor patients, after the 10th applied dose, steady state) is 36 µM; in data set [3] (brain tumors, steady-state conditions) it was 36 nmol/g. Moreover, the “range of concentration in tumor tissue” value in data set [3] (brain tumor patients, after the 10th applied dose) is 2 to 139 µM. In addition, in data set [3], the “concentration in tumor tissues in some patients” value was “above 100 µM”.

A word on the pIC50: it is the IC50 on a negative log10 scale, so that one unit is a factor of ten. A high value points to a low IC50. Usually inhibition stands for the relative decrease from the control value, in per cent.

(Values after paper PMC9394215 (Journal for Immunotherapy of Cancer, 2022).)
